From publication PMC3115441 (Chemical biology & drug design, 2011)
“Also recorded” adds a separate entry of the source. Like-named read-outs stand apart in the source and are kept apart here.

What was measured:
Dopamine 2 (D2) = Dopamine 2 (D2) (Homo sapiens, UniProt P14416); test: NIMH-PDSP radioligand binding, D2
mice = test: Acute toxicity, minimal motor impairment; type: in vivo; conditions: for TOX (30) N/F, animals toxic over tested / TOX (100) N/F, animals toxic over tested / TOX (300) N/F, animals toxic over tested: rotorod; for TOX (30) N/F, animals toxic over tested: 30 mg/kg
[1] = biological target: Norepinephrine Transporter (NET) (Homo sapiens, UniProt P23975); test: NIMH-PDSP radioligand binding, NET
Sequence of Norepinephrine Transporter (NET) (P23975 whole entry): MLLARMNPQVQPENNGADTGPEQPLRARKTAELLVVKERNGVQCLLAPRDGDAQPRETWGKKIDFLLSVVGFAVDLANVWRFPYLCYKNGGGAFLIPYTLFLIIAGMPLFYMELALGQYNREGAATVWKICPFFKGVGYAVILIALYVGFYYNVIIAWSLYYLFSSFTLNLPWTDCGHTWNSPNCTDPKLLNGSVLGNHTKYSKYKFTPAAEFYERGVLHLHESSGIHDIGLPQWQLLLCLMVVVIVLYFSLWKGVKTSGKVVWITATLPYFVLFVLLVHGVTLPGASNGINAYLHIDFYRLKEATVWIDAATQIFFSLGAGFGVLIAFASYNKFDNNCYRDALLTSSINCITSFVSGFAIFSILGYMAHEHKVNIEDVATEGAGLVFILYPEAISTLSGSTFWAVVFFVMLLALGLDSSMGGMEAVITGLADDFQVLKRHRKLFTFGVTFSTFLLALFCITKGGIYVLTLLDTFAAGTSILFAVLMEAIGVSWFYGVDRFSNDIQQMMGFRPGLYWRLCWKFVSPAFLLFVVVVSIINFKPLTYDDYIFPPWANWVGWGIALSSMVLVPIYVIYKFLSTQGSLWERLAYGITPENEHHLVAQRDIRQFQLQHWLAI

[2] = biological target: Serotonin Transporter (SERT) (Homo sapiens, UniProt P31645); test: NIMH-PDSP radioligand binding, SERT
Sequence of Serotonin Transporter (SERT) (P31645 whole entry): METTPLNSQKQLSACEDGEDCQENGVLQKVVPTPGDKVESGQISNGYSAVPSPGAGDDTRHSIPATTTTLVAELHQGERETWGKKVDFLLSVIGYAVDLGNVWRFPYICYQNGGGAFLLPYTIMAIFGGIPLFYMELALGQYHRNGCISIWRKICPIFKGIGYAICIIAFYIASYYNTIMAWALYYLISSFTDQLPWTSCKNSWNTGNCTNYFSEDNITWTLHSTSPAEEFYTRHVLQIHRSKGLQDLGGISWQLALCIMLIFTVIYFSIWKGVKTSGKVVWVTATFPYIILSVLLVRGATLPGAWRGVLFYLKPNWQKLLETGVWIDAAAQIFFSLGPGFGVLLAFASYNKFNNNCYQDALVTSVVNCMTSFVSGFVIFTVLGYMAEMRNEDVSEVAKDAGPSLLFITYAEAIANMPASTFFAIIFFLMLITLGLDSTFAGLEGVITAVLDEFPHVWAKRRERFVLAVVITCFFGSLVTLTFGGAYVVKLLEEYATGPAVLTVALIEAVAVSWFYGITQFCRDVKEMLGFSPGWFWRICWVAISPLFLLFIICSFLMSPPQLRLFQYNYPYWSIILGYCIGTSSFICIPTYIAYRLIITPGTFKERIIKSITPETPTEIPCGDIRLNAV

MES-induced seizures = test: Maximal electroshock; type: in vivo, mice; conditions: for MES (30) N/F, animals active over tested: 30 mg/kg i.p.; for MES protection (in words): 100 mg/kg; for MES (100) N/F, animals active over tested: 100 mg/kg i.p.
Method in brief: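 Mice received test compound i.p. at 30, 100 or 300 mg/kg in 0.01 ml/g and were tested at various intervals after dosing. Corneal electrodes primed with 0.5% tetracaine HCl electrolyte delivered 60 Hz alternating current, 50 mA, for 0.2 s. An animal counted as protected when the hindlimb tonic extensor component was abolished. Results are scored as animals protected over tested.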

Sigma1 = Sigma1 (Rattus norvegicus, UniProt Q9R0C9); test: NIMH-PDSP radioligand binding, Sigma-1
Sequence of Sigma1 (Q9R0C9 whole entry): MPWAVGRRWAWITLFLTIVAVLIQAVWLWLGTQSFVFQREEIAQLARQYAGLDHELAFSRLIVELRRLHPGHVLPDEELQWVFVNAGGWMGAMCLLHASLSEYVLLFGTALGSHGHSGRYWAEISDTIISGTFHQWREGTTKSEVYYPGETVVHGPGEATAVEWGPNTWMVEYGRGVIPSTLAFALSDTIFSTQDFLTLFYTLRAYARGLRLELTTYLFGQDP

Serotonin 2A (5-HT2A) = Serotonin 2A (5-HT2A) (Homo sapiens, UniProt P28223); test: NIMH-PDSP radioligand binding, 5-HT2A
Sequence of Serotonin 2A (5-HT2A) (P28223 whole entry): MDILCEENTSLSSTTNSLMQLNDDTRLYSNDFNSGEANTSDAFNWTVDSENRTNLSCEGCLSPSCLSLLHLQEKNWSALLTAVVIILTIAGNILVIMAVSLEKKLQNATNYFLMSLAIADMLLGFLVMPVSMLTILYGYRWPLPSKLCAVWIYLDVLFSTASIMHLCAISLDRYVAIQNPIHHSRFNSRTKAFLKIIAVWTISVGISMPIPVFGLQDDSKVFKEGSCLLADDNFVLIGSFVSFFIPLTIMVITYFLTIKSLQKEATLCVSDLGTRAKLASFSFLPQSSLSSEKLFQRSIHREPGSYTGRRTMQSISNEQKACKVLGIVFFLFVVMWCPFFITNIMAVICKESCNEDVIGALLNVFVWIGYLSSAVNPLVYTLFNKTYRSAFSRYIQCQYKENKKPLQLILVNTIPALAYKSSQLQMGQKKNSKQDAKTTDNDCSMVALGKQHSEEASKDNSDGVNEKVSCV

[3] = test system: PCP site of the NMDA receptor complex; test: [3H]; type: binding, rat; conditions: for % inhibition of 1 nM [3H] (+)-MK-801: compound at 10 μM (10,000 nM); for IC50: rat forebrain homogenate, 1 nM (+)-[3H]MK-801; for Ki: read-out: NMDA affinity Ki, calculated by Cheng and Prusoff equation
Method in brief: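 Washed rat forebrain homogenate (30 ug/mL protein) in 10 mM HEPES, pH 7.4, with 1 nM (+)-[3H]MK-801, 100 uM glutamate, 30 uM glycine and varied competitor concentrations. Nonspecific binding was set with 30 uM (+)-MK-801. Incubation ran 2 h at room temperature, then vacuum filtration onto GF/B filters, three buffer washes and scintillation counting.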

[4] = biological target: κ- opioid receptors (KOR) (Rattus norvegicus, UniProt P34975); test: NIMH-PDSP radioligand binding, KOR
Sequence of κ- opioid receptors (KOR) (P34975 whole entry): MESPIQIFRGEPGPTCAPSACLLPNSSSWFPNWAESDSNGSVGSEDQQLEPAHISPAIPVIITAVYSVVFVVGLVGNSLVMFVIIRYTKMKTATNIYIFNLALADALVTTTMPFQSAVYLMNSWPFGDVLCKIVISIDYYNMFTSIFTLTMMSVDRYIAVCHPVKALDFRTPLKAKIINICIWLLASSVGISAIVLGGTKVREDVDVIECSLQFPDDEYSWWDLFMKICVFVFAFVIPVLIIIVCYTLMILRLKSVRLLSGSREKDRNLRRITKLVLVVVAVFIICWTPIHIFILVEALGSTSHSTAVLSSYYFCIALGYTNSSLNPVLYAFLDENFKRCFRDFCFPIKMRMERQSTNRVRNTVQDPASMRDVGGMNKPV

[5] = biological target: μ- opioid receptors (MOR) (Homo sapiens, UniProt P35372); test: NIMH-PDSP radioligand binding, MOR
Sequence of μ- opioid receptors (MOR) (P35372 whole entry): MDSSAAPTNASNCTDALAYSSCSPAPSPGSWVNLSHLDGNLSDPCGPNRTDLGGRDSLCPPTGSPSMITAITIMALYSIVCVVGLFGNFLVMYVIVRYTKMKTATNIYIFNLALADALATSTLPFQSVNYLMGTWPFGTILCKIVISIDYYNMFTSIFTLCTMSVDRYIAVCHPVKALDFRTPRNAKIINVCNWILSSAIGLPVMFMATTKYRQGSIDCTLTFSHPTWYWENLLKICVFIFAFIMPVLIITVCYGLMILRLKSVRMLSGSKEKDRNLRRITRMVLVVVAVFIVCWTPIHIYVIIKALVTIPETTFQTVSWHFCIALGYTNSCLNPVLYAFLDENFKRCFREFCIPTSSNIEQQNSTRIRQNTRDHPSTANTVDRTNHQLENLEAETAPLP

[6] = test system: Metrazol-induced clonic seizures; test: Subcutaneous Metrazol seizure threshold test; type: in vivo, mice; conditions: for scMET (30) N/F, animals active over tested: 30 mg/kg; for scMET (100) N/F, animals active over tested: 100 mg/kg; for scMET (300) N/F, animals active over tested: 300 mg/kg
Dopamine 1 (D1) = Dopamine 1 (D1) (Homo sapiens, UniProt P21728); test: NIMH-PDSP radioligand binding, D1
Sequence of Dopamine 1 (D1) (P21728 whole entry): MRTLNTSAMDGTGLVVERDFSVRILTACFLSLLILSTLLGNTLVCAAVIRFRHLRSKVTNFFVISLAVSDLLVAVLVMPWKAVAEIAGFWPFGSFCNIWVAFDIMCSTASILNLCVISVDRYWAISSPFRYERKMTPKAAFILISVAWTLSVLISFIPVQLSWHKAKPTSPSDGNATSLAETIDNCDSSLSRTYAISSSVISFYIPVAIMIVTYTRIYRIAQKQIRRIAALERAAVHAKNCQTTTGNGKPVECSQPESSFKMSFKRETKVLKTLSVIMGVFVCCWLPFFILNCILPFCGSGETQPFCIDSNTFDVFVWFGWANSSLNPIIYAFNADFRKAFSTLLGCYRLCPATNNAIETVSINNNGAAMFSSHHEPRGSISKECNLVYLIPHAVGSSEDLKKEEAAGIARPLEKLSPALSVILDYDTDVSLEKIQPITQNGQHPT

Sigma2 = biological target: T1, Sigma2 (Rattus norvegicus, UniProt Q5U3Y7); test: NIMH-PDSP radioligand binding, Sigma-2
T1 sequence (Q5U3Y7 1-176): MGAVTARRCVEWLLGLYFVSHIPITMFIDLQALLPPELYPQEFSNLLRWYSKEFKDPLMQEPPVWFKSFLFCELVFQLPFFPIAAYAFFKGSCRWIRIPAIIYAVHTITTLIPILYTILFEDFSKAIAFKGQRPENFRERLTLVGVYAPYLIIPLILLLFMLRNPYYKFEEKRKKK

[7] = biological target: Dopamine Transporter (DAT) (Homo sapiens, UniProt Q01959); test: NIMH-PDSP radioligand binding, DAT
Sequence of Dopamine Transporter (DAT) (Q01959 whole entry): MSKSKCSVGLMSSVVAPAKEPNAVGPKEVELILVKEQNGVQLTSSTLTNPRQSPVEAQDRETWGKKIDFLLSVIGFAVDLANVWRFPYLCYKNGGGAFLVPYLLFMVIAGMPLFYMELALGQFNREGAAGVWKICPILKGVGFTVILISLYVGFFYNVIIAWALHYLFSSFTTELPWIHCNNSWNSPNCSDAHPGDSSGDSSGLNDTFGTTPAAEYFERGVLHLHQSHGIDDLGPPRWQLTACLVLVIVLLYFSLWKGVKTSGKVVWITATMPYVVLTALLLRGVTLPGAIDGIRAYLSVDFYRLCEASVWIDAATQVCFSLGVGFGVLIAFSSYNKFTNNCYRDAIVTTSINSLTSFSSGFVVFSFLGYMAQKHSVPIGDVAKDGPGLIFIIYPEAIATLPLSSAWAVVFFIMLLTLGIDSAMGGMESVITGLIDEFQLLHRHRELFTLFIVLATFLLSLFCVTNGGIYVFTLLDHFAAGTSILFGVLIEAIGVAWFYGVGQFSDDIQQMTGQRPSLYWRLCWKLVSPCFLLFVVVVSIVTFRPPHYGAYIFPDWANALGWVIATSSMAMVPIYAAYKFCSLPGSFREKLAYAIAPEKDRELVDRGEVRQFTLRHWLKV

Sequence of Dopamine 2 (D2) (P14416 whole entry): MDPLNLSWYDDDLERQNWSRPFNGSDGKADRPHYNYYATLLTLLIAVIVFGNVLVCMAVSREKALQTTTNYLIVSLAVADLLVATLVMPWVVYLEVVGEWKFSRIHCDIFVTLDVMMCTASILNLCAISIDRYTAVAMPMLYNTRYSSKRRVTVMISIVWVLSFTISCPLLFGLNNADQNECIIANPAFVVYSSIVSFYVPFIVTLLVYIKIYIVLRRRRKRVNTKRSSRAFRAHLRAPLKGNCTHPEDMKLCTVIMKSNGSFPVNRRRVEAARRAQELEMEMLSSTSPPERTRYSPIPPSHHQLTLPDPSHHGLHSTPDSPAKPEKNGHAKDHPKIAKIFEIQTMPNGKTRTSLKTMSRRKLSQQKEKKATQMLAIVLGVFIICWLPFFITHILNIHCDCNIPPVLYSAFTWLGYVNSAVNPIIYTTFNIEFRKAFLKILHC

Row | Molecule | Ki (Dopamine 2 (D2)) | TOX comments (mice; 300 mg/kg, 0.5 h) | TOX (30) N/F, animals toxic over tested (mice; 0.5 h) | TOX (30) N/F, animals toxic over tested (mice; 4.0 h) | TOX (100) N/F, animals toxic over tested (mice; 100 mg/kg, 0.5 h) | TOX (100) N/F, animals toxic over tested (mice; 100 mg/kg, 4.0 h) | TOX (300) N/F, animals toxic over tested (mice; 300 mg/kg, 0.5 h) | Ki [1] | Ki [2] | MES (30) N/F, animals active over tested (MES-induced seizures; 0.5 h) | MES (30) N/F, animals active over tested (MES-induced seizures; 4.0 h) | MES (100) N/F, animals active over tested (MES-induced seizures; 0.5 h) | MES (100) N/F, animals active over tested (MES-induced seizures; 4.0 h) | Ki (Sigma1) | Ki (Serotonin 2A (5-HT2A)) | % inhibition of 1 nM [3H] (+)-MK-801 [3] | scMET (30) N/F, animals active over tested ([6]; 0.5 h) | scMET (30) N/F, animals active over tested ([6]; 4.0 h) | scMET (100) N/F, animals active over tested ([6]; 0.5 h) | scMET (100) N/F, animals active over tested ([6]; 4.0 h) | other results
1 | c1ccc(C2(NCCN3CCCC3)CC3CCC2C3)cc1 (stereo not drawn) [Compound 5e, 2-Phenyl-N-(2-(pyrrolidin-1-yl)ethyl) bicyclo[2.2.1]heptan-2-amine] | > 10 µM | Diarrhea; also recorded: Unable to grasp rotorod; also recorded: Death | 0/4 | 0/2 | 0/8 | 0/4 | 4/4 / | > 10 µM | > 10 µM | 0/1 0/1 | 0/1 0/1 | 0/3 0/3 | 0/3 0/3 | > 10 µM | > 10 µM | greater than 90% | 0/1 0/1 | 0/1 0/1 | 0/1 0/1 | 0/1 0/1 | MES protection (in words) (MES-induced seizures): all protective in the MES test at the dose of 100 mg/kg except for compound 5e; IC50 [3]: 8.48 ± 3.11 µM; Ki [3]: 5.67 µM; Ki [4]: 4.51 µM; Ki [5]: > 10 µM; scMET (300) N/F, animals active over tested ([6]; 0.5 h): 0/1; scMET (300) N/F, animals active over tested ([6]; 4.0 h): 0/0; Ki (Dopamine 1 (D1)): > 10 µM; Ki (Sigma2): > 10 µM; Ki [7]: 3.62 µM
2 | (+)-MK-801 [reference compound] |  |  |  |  |  |  |  |  |  |  |  |  |  |  |  |  |  |  |  |  | Kd ([3]; read-out: Kd for (+)-MK-801 binding, saturation conditions, homologous binding assay): 0.00175 µM; Ki ([3]; reference): 0.00136 µM
3 | c1ccc(C2(NCCN3CCCCC3)CC3CCC2C3)cc1 (stereo not drawn) [Compound 5a, 2-Phenyl-N-(2-(piperidin-1-yl)ethyl)bicyclo[2.2.1]heptan-2-amine] | > 10 µM | Death | 0/4 | 0/2 | 8/8 | 0/4 | 4/4 / | > 10 µM | > 10 µM | 0/1 0/1 | 0/1 0/1 | 3/3 | 1/3 | > 10 µM | 2.64 µM | greater than 90% | 0/1 0/1 | 0/1 0/1 | 0/1 0/1 | 0/1 0/1 | TOX comments (mice; 100 mg/kg, 0.5 h): Clonic seizures; toxicity profile (in words) (mice; mouse, in vivo): acceptable toxicity profile; MES protection (in words) (MES-induced seizures): MES neuroprotection activity; MES neuroprotective activity (in words) (MES-induced seizures; mouse, in vivo): greatest degree of protection from MES induced neural damage and death; affinity for NMDA (in words) [3]: highest affinity for NMDA; IC50 [3]: 7.86 ± 1.64 µM; Ki [3]: 5.28 µM; Ki [4]: 0.876 µM; Ki [5]: > 10 µM; Ki (Dopamine 1 (D1)): > 10 µM; Ki (Sigma2): > 10 µM; Ki [7]: > 10 µM
4 | Fc1ccc(C2(NCCN3CCCC3)CC3CCC2C3)cc1 (stereo not drawn) [Compound 5f] |  | Death | 0/4 | 0/2 | 5/8 | 0/4 | 4/4 / |  |  | 0/1 0/1 | 0/1 0/1 | 1/3 | 0/1 |  |  | greater than 90% | 0/1 0/1 | 0/1 0/1 | 0/1 0/1 | 0/1 0/1 | Ki (Dopamine 2 (D2); read-out: D2 binding affinity, Human Cloned, hot ligand N-Methylspiperone): > 10 µM; TOX comments (mice; 100 mg/kg, 0.5 h): Clonic seizures; Ki ([1]; read-out: NET binding affinity, Human Cloned, hot ligand Nisoxetine): > 10 µM; Ki ([2]; read-out: SERT binding affinity, Human Cloned, hot ligand Citalopram): 4.61 µM; Ki (Sigma1; read-out: Sigma 1 binding affinity, Rat Brain, hot ligand Pentazocine(+)): > 10 µM; Ki (Serotonin 2A (5-HT2A); read-out: 5HT2A binding affinity, Human Cloned, hot ligand Ketanserin): > 10 µM; IC50 [3]: 8.66 ± 2.56 µM; Ki [3]: 5.82 µM; Ki ([4]; read-out: KOR binding affinity, Rat Cloned, hot ligand U69593): 2.11 µM; Ki ([5]; read-out: MOR binding affinity, Human Cloned, hot ligand DAMGO): > 10 µM; Ki (Dopamine 1 (D1); read-out: D1 binding affinity, Human Cloned, hot ligand SCH23390): > 10 µM; Ki (Sigma2; read-out: Sigma 2 binding affinity, Rat C12, hot ligand DTG): > 10 µM; Ki ([7]; read-out: DAT binding affinity, Human Cloned, hot ligand WIN35428): 0.226 µM
5 | NC1(c2ccccc2)CC2CCC1C2 (stereo not drawn) [Compound 4a, 2-phenylbicyclo[2.2.1]heptan-2-amine] | > 10 µM | Death | 0/4 | 0/2 | 8/8 | 0/2 | 4/4 / | > 10 µM | > 10 µM | 0/1 0/1 | 0/1 0/1 |  | 1/1 | 2.2 µM | > 10 µM | greater than 90% | 0/1 0/1 | 0/1 0/1 | 0/1 0/1 | 0/1 0/1 | TOX comments (mice; 100 mg/kg, 0.5 h): Severe Tremors, Death following clonic seizure; IC50 [3]: 13.3 ± 0.63 µM; Ki [3]: 8.45 µM; Ki [4]: > 10 µM; Ki [5]: > 10 µM; Ki (Dopamine 1 (D1)): > 10 µM; Ki (Sigma2): 0.995 µM; Ki [7]: > 10 µM
6 | NC1(c2ccc(F)cc2)CC2CCC1C2 (stereo not drawn) [Compound 4b, 2-(4-fluorophenyl)bicyclo[2.2.1]heptan-2-amine] | > 10 µM | Death following clonic seizure | 0/4 | 0/2 | 8/8 | 0/4 | 4/4 / | > 10 µM | > 10 µM | 0/1 0/1 | 0/1 0/1 | 3/3 | 0/3 | > 10 µM | > 10 µM |  | 0/1 0/1 | 0/1 0/1 | 0/1 0/1 | 0/1 0/1 | TOX comments (mice; 100 mg/kg, 0.5 h): Severe Tremors, Clonic seizures; Ki [4]: > 10 µM; Ki [5]: > 10 µM; Ki (Dopamine 1 (D1)): > 10 µM; Ki (Sigma2): > 10 µM; Ki [7]: > 10 µM
